Measurements as given in publication PMC3415686 (Bioorganic & medicinal chemistry letters, 2012).
One block for each compound: values may come before it.

Tests used:
wt Bcr-Abl-Ba/F3 = wt Bcr-Abl-Ba/F3 (Homo sapiens, UniProt P00519+P11274); assay: Cellular antiproliferative activity on wt Bcr-Abl-Ba/F3; assay type: cell-based, murine; conditions: for antiproliferative activity against wild-type Bcr-Abl (in words): Ba/F3 cells transformed with Bcr-Abl
Procedure, shortened: (§1)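 Murine pre-B Ba/F3 cells transformed with the Bcr-Abl oncogene were used for cellular Bcr-Abl inhibition. Transformed cells grow without interleukin-3 (IL-3). Untransformed parental Ba/F3 cells proliferate only when IL-3 is present.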

Bcr-Abl-T315I-Ba/F3 = Bcr-Abl-T315I-Ba/F3 (Homo sapiens, UniProt P00519+P11274, T315I); assay: Cellular antiproliferative activity on mutant Bcr-Abl-T315I-Ba/F3; assay type: cell-based, murine
Procedure, shortened: as §1

panel of 353 kinases = assay: KINOMEscan kinase selectivity profiling; assay type: binding; conditions: 10 μM
Procedure, shortened: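 KINOMEscan competition binding screen with the test compound at 10 μM against 353 kinases. Hits were kinases with an Ambit score below 10% of the DMSO control. S(10) is the number of kinases scoring below ten divided by the total number of kinases tested at that concentration.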

[1] = Pharmacokinetics following oral and intravenous delivery; assay type: in vivo, rats; conditions: rat
Procedure, shortened: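 Rats were dosed with the test compound orally and intravenously; the oral dose was 2 mg/kg. Serum drug levels were followed to derive oral bioavailability (%F), half-life, Cmax and clearance.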

wt-Ba/F3 = assay: Cytotoxicity on wt; assay type: cell-based, murine
Procedure, shortened: as §1

loss of cellular activity relative to 22 (wt Bcr-Abl-Ba/F3; relative to 22, cell line not given): approximately 10 fold
SMILES: O=C(Nc1ccc(N2CCNCC2)c(C(F)(F)F)c1)c1cccc(-c2ccc3nc(NC(=O)C4CC4)sc3n2)c1 [Compound 24]

SMILES: Nc1nc2ccc(-c3cccc(C(=O)Nc4cccc(C(F)(F)F)c4)c3)nc2s1 [Compound 9a]
antiproliferative activity against wild-type Bcr-Abl (in words) (wt Bcr-Abl-Ba/F3): did not display antiproliferative activity
antiproliferative activity against T315I-Bcr-Abl (in words) (Bcr-Abl-T315I-Ba/F3; Ba/F3 cells transformed with T315I-Bcr-Abl): did not display antiproliferative activity

S(10) score (kinases inhibited below a score of ten / total kinases tested) (panel of 353 kinases): 0.36
AUC (%extrapolated) ([1]; IV 1 mg/kg): 8.7%
AUC (%extrapolated) ([1]; PO 2 mg/kg): 21%
Tmax ([1]; serum, iv, 1 mg/kg): 8.4 min
Tmax ([1]; serum, po, 2 mg/kg): 66 min
SMILES: Cc1cn(-c2cc(NC(=O)c3cccc(-c4ccc5nc(NC(=O)C6CC6)sc5n4)c3)cc(C(F)(F)F)c2)cn1 [Compound 26]

reduction in cellular activity against T315I-Bcr-Abl compared to 22 (Bcr-Abl-T315I-Ba/F3; compared to 22): ~4 fold
SMILES: Cc1cn(-c2cc(NC(=O)Nc3cccc(-c4ccc5nc(NC(=O)C6CC6)sc5n4)c3)cc(C(F)(F)F)c2)cn1 [Compound 33]

improved activity on wild-type Bcr-Abl (urea linkage) (wt Bcr-Abl-Ba/F3; urea linkage in place of amide): 5–10 fold
improved activity on T315I Bcr-Abl (urea linkage) (Bcr-Abl-T315I-Ba/F3; urea linkage in place of amide): 5–10 fold
SMILES: CCN1CCN(Cc2ccc(NC(=O)Nc3cccc(-c4ccc5nc(NC(=O)C6CC6)sc5n4)c3)cc2C(F)(F)F)CC1 [Compound 32]
increased cytotoxicity towards parental Ba/F3 cells (urea linkage) (wt-Ba/F3; urea linkage in place of amide): approximately 5 fold

antiproliferative activity against wild-type Bcr-Abl (in words) (wt Bcr-Abl-Ba/F3): exceptionally potent
SMILES: CCN1CCN(Cc2ccc(NC(=O)c3ccc(C)c(-c4ccc5nc(NC(=O)C6CC6)sc5n4)c3)cc2C(F)(F)F)CC1 [Compound 27]

S(10) score (kinases inhibited below a score of ten / total kinases tested) (panel of 353 kinases): 0.10
EC50 (wt Bcr-Abl-Ba/F3; read-out: Cellular antiproliferative activity (EC50, μM) Bcr-Abl (wt), wt Bcr-Abl-Ba/F3): 0.098 µM
improvement in cellular antiproliferative activity relative to 11 against T315I-Bcr-Abl (Bcr-Abl-T315I-Ba/F3; relative to 11): ~6 fold
AUC (%extrapolated) ([1]; IV 1 mg/kg): 35.3%
AUC (%extrapolated) ([1]; PO 2 mg/kg): 35%
Tmax ([1]; serum, iv, 1 mg/kg): 4.8 min
clearance ([1]; serum, iv, 1 mg/kg): 13 mL/min/kg
Tmax ([1]; serum, po, 2 mg/kg): 162 min
SMILES: CCN1CCN(Cc2ccc(NC(=O)c3cccc(-c4ccc5nc(NC(=O)C6CC6)sc5n4)c3)cc2C(F)(F)F)CC1 [Compound 22]
decrease in cytotoxicity against parental Ba/F3 cells relative to 11 (wt-Ba/F3; relative to 11): 3 fold
